Experimental data as given in ChEMBL document CHEMBL1124352, “Oral hypoglycemic agents. Discovery and structure-activity relationships of phenacylimidazolium halides” (1989).

Experiments:
Mus musculus [1] = assay: Percent blood glucose level in mice 4 hours after peroral administration of compound (100 mg/kg); assay type: functional
Summary of the method: (§1)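 Viable yellow obese diabetic mice, six per group, gavaged with 100 mg/kg in saline-2% Emulphor; six vehicle-gavaged controls. Tail blood taken before dosing and at 2 and 4 h. Glucose measured by glucose oxidase method on an autoanalyzer. Values expressed as percent of zero time, mean ±SE of six mice. Significance versus controls by Student's t test, p < 0.05.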

Mus musculus [2] = assay: Percent blood glucose level in mice 2 hours after peroral administration of compound (100 mg/kg); assay type: functional; summary of the method: as §1

| SMILES | Blood glucose (Mus musculus [1]) [%] | Blood glucose (Mus musculus [2]) [%] |
| --- | --- | --- |
| Cc1cc[n+](CC(=O)c2ccccc2)cc1.[Br-] | 103 | 105 |
| Cn1cc[n+](CC(=O)c2ccc(C#N)cc2)c1.[Br-] | 106 | 105 |
| Cn1cc[n+](CC(=O)c2cccc(C(F)(F)F)c2)c1.[I-] | 97 | 95 |
| Cc1ccc(C(=O)Cn2ccc[n+]2C)cc1.[Br-] | 82 | 83 |
| Cn1cc[n+](C(C)(C)C(=O)c2ccccc2)c1.[Br-] | 113 | 104 |
| Cc1n(C)cc[n+]1CC(=O)c1ccccc1.[Cl-] | 81 | 90 |
| COc1ccc(C(=O)C[n+]2ccn(C)c2)cc1.[Br-] | 77 | 70 |
| Cn1cc[n+](CC(=O)c2ccco2)c1.[Br-] | 92 | 72 |
| COc1cccc(C(=O)Cn2ccn(C)c2=O)c1 | 103 | 101 |
| COc1ccc(C(=O)C[n+]2ccn(C)c2)cc1OC.[Br-] | 81 | 86 |
| CC(=O)C[n+]1ccn(-c2ccccc2)c1.[Cl-] | 109 | 105 |
| COc1cccc(C(=O)C[n+]2ccsc2)c1.[Br-] | 123 | 105 |
| CCCn1cc[n+](CC(=O)c2ccccc2)c1.[Cl-] | 79 | 79 |
| Cn1cc[n+](CC(=O)c2ccccc2F)c1.[Br-] | 99 | 91 |
| Cc1ccc(C(=O)C[n+]2cn(C)c(-c3ccccc3)c2-c2ccccc2)cc1.[Br-] | 105 | 102 |
| Cn1cc[n+](CC(=O)c2ccc(C(N)=O)cc2)c1.[Br-] | 95 | 100 |
| Cc1ccc(C(=O)C[n+]2ccncc2)cc1.[Br-] | 112 | 122 |
| Cc1ccc(C(=O)C[n+]2cc3ccccc3cn2)cc1.[Br-] | 108 | 115 |
| CCOc1cccc(C(=O)C[n+]2ccn(C)c2)c1.[Br-] | 64 | 63 |
| COc1cccc(C(=O)C[n+]2ccn(C(C)C)c2)c1.[Br-] | 83 | 79 |

| SMILES | Blood glucose (Mus musculus [1]) [%] | Blood glucose (Mus musculus [2]) [%] |
| --- | --- | --- |
| C[n+]1ccn(CC(=O)c2ccccc2)c1.[Br-] | 71 | 74 |
| COc1cccc(C(=O)C[N+]2=CN(C)CC2)c1.[Br-] | 97 | 81 |
| Cn1cc[n+](C(C(=O)c2ccccc2)c2ccccc2)c1.[Cl-] (stereo not drawn) | 83 | 94 |
| Br.O=C(Cn1ccnc1)c1ccccc1 | 90 | 103 |
| Cc1ccc(C(=O)C[n+]2ccn(C)c2)cc1.[Br-] | 53 | 57 |
| COc1cc(OC)cc(C(=O)C[n+]2ccoc2)c1.[Br-] | 97 | 95 |
| Cc1ccccc1C(=O)C[n+]1ccn(C)c1.[Br-] | 87 | 80 |
| Cn1cc[n+](CC(=O)c2cccc3ccccc23)c1.[Br-] | 110 | 90 |
| CC(=O)Nc1cccc(C(=O)C[n+]2ccn(C)c2)c1.[Br-] | 109 | 100 |
| Cc1ccc(C(=O)C[n+]2ccn(C)c2)c(C)c1.[Br-] | 79 | 62 |
| Cn1cc[n+](CC(=O)c2ccc3ccccc3c2)c1.[Br-] | 99 | 89 |
| Cn1cc[n+](CC(=O)c2ccc(-c3ccccc3)cc2)c1.[Br-] | 103 | 103 |
| Cc1cc(C)c(C(=O)C[n+]2ccn(C)c2)c(C)c1.[Br-] | 97 | 94 |
| COc1cccc(C(O)C[n+]2ccn(C)c2)c1.[I-] (stereo not drawn) | 103 | 106 |
| CO/N=C(/C[n+]1ccn(C)c1)c1ccc(C)cc1.[I-] | 81 | 86 |
| COC(=O)Cn1cc[n+](CC(=O)c2ccccc2)c1.[Br-] | 84 | 89 |
| Cn1cc[n+](CC(=O)c2cccc(Cl)c2)c1.[Br-] | 112 | 107 |
| Cn1cc[n+](CC(=O)c2ccc(Cl)cc2)c1.[Br-] | 93 | 94 |
| COc1cccc(C(=O)C[n+]2ccn(C)c2SC(C)C)c1.[Br-] | 121 | 101 |
| CC(C(=O)c1ccccc1)[n+]1ccn(C)c1.[Br-] (stereo not drawn) | 61 | 70 |

| SMILES | Blood glucose (Mus musculus [1]) [%] | Blood glucose (Mus musculus [2]) [%] |
| --- | --- | --- |
| COc1cccc(C(=O)C[n+]2ccn(C)c2)c1OC.[Br-] | 88 | 83 |
| COc1cc(OC)cc(C(=O)C[n+]2ccn(C)c2)c1.[Br-] | 69 | 83 |
| Cc1cccc(C(=O)C[n+]2ccn(C)c2)c1.[Br-] | 73 | 78 |
| Cc1ccc(C(=O)C[n+]2ccccn2)cc1.[Br-] | 111 | 105 |
| COc1cccc(C(=O)Cn2ccnc2)c1 | 121 | 110 |
| Cn1cc[n+](CC(=O)c2ccc(O)c(O)c2)c1.[Cl-] | 107 | 108 |
| Cn1cc[n+](CC(=O)c2ccc(Cl)c(Cl)c2)c1.[Br-] | 79 | 94 |
| COc1ccccc1C(=O)C[n+]1ccn(C)c1.[Br-] | 97 | 90 |
| COc1cccc(C(=O)C[n+]2ccn(C)c2)c1.[Br-] | 72 | 58 |
| Cc1ccc(S(=O)(=O)[O-])cc1.Cn1cc[n+](CC(=O)c2cccc(O)c2)c1 | 87 | 93 |
| CCCOc1cccc(C(=O)C[n+]2ccn(C)c2)c1.[Br-] | 72 | 63 |
| Cc1ccc(C(=O)C[n+]2ccn(C)c2)cc1C.[Br-] | 95 | 83 |
| COc1cccc(C(=O)Cn2ccn(C)c2=S)c1 | 80 | 99 |
| COc1cccc(C(=O)C[n+]2ccn(-c3ccccc3)c2)c1.[Br-] | 91 | 96 |
| COc1cccc(C(=O)CC[n+]2ccn(C)c2)c1.[I-] | 94 | 91 |
| Cc1ccc(C(=O)C[n+]2csc3ccccc32)cc1.[Br-] | 108 | 106 |
| CCOc1ccc(C(=O)C[n+]2ccn(C)c2)cc1.[Br-] | 104 | 103 |
| CCc1ccc(C(=O)C[n+]2ccn(C)c2)cc1.[Br-] | 88 | 77 |
| COc1ccc(OC)c(C(=O)C[n+]2ccn(C)c2)c1.[Br-] | 86 | 78 |
